Key:
Eimeria acervulina [1] = experiment: Anticococcidal activity against Eimeria acervulina in Chick assessed as reduction in oocyte at 6.25 ppm relative to control; type: functional; set-up: scale not given: the % may be the effect or the level left
Outline: (§1)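 Expanded Mini-Assay Coccidiosis (ExMAC) in chickens infected with E. tenella, E. acervulina, E. mitis and E. maxima. Compound given in the feed at the stated ppm. Efficacy for each species is scored 0 to 4 from the percent oocyst reduction relative to an untreated control. Where a compound was tested more than once, all values are reported.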

Eimeria acervulina [2] = experiment: Anticococcidal activity against Eimeria acervulina in Chick assessed as reduction in oocyte at 25 ppm relative to control; type: functional; set-up: scale not given: the % may be the effect or the level left; outline: as §1
Eimeria mitis [3] = experiment: Anticococcidal activity against Eimeria mitis in Chick assessed as reduction in oocyte at 6.25 ppm relative to control; type: functional; set-up: scale not given: the % may be the effect or the level left; outline: as §1
Eimeria maxima [4] = experiment: Anticococcidal activity against Eimeria maxima in Chick assessed as reduction in oocyte at 12.5 ppm relative to control; type: functional; set-up: scale not given: the % may be the effect or the level left; outline: as §1
Eimeria tenella [5] = experiment: Anticococcidal activity against Eimeria tenella in Chick assessed as reduction in oocyte at 25 ppm relative to control; type: functional; set-up: scale not given: the % may be the effect or the level left; outline: as §1
Eimeria tenella [6] = experiment: Anticococcidal activity against Eimeria tenella in Chick assessed as reduction in oocyte at 6.25 ppm relative to control; type: functional; set-up: scale not given: the % may be the effect or the level left; outline: as §1
Eimeria acervulina [7] = experiment: Anticococcidal activity against Eimeria acervulina in Chick assessed as reduction in oocyte at 12.5 ppm relative to control; type: functional; set-up: scale not given: the % may be the effect or the level left; outline: as §1
Eimeria maxima [8] = experiment: Anticococcidal activity against Eimeria maxima in Chick assessed as reduction in oocyte at 6.25 ppm relative to control; type: functional; set-up: scale not given: the % may be the effect or the level left; outline: as §1
Eimeria mitis [9] = experiment: Anticococcidal activity against Eimeria mitis in Chick assessed as reduction in oocyte at 12.5 ppm relative to control; type: functional; set-up: scale not given: the % may be the effect or the level left; outline: as §1
Eimeria mitis [10] = experiment: Anticococcidal activity against Eimeria mitis in Chick assessed as reduction in oocyte at 25 ppm relative to control; type: functional; set-up: scale not given: the % may be the effect or the level left; outline: as §1
[11] = target: cGMP-dependent protein kinase (Eimeria tenella, UniProt Q8MMZ8); experiment: Inhibition of Eimeria tenella cGMP-dependent protein kinase by Ten_K assay
Chain of cGMP-dependent protein kinase (Q8MMZ8 whole entry): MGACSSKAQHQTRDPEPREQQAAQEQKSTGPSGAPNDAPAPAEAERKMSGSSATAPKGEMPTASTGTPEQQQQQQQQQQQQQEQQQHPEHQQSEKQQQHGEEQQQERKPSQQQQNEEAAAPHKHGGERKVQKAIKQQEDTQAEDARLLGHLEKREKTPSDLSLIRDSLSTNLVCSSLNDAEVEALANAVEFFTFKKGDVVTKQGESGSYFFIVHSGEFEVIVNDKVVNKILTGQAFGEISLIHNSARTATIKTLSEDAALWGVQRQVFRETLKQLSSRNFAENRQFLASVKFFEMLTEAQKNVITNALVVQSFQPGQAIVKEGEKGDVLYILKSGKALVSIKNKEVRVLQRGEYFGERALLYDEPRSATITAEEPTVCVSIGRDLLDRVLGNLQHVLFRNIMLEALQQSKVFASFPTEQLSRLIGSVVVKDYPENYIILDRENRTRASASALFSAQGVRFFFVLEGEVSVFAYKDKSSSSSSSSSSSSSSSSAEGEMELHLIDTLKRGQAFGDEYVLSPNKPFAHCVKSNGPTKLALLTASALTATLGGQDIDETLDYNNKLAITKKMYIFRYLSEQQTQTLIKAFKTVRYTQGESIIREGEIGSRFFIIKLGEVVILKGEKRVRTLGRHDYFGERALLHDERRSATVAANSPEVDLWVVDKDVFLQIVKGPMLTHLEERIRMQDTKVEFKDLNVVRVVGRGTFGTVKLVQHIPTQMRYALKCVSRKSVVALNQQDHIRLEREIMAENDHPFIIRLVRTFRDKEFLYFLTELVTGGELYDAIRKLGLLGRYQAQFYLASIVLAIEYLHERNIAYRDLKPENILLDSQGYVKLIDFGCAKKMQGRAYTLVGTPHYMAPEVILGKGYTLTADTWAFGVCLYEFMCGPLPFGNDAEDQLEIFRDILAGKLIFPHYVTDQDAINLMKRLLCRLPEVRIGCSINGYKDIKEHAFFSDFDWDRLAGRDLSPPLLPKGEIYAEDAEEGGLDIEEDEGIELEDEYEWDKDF
Outline: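 Ten_K (Tenella Kinase) assay measuring inhibition of E. tenella PKG enzyme activity. Result expressed as the concentration giving 50% inhibition (IC50, nM). Where a compound was tested more than once, all values are reported.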

Eimeria maxima [12] = experiment: Anticococcidal activity against Eimeria maxima in Chick assessed as reduction in oocyte at 25 ppm relative to control; type: functional; set-up: scale not given: the % may be the effect or the level left; outline: as §1
Eimeria tenella [13] = experiment: Anticococcidal activity against Eimeria tenella in Chick assessed as reduction in oocyte at 12.5 ppm relative to control; type: functional; set-up: scale not given: the % may be the effect or the level left; outline: as §1

SMILES	IC50 [11] [nM]	Activity (Eimeria acervulina [1]) [%]	Activity (Eimeria acervulina [2]) [%]	Activity (Eimeria mitis [3]) [%]	Activity (Eimeria maxima [4]) [%]	Activity (Eimeria tenella [5]) [%]	Activity (Eimeria tenella [6]) [%]	Activity (Eimeria acervulina [7]) [%]	Activity (Eimeria maxima [8]) [%]	Activity (Eimeria mitis [9]) [%]	Activity (Eimeria mitis [10]) [%]	Activity (Eimeria maxima [12]) [%]	Activity (Eimeria tenella [13]) [%]
CN(C)Cc1ccn2c(-c3ccnc(NC(=O)C4CC4)n3)c(-c3ccc(F)cc3)nc2c1	0.42	80	80	<50	80	80	50	80	<50	80	80	50	80
Cc1cnc(N)nc1-c1c(-c2ccc(F)cc2)nc2cc(CN(C)C)ccn12	0.23	<50	80	<50	80	80	<50	<50	80	80	80	80	80
CN(C)Cc1ccn2c(-c3ccnc(NC(=O)C4CCC4)n3)c(-c3ccc(F)cc3)nc2c1	0.27	<50	80	<50	80	80	80	<50	<50	80	80	80	80
CN(C)Cc1ccn2c(-c3ccnc(NCCCO)n3)c(-c3ccc(F)cc3)nc2c1	0.33	<50		<50	80		80	80	80	80			80
CN(C)Cc1ccn2c(-c3ccnc(NC=O)n3)c(-c3ccc(F)cc3)nc2c1	0.45	80		<50	80		80	80	80	50			80

The next compounds have a lower IC50 [11] than those just listed; values first:

IC50 [11] [nM]	SMILES	Activity (Eimeria acervulina [1]) [%]	Activity (Eimeria acervulina [2]) [%]	Activity (Eimeria mitis [3]) [%]	Activity (Eimeria maxima [4]) [%]	Activity (Eimeria tenella [5]) [%]	Activity (Eimeria tenella [6]) [%]	Activity (Eimeria acervulina [7]) [%]	Activity (Eimeria maxima [8]) [%]	Activity (Eimeria mitis [9]) [%]	Activity (Eimeria mitis [10]) [%]	Activity (Eimeria maxima [12]) [%]	Activity (Eimeria tenella [13]) [%]
0.12	CN(C)Cc1ccn2c(-c3ccnc(NC4CCCCC4)n3)c(-c3ccc(F)cc3)nc2c1	<50	50	<50	80	80	80	<50	80	50	80	80	80
0.102	CN(C)Cc1ccn2c(-c3ccnc(NC4CCCC4)n3)c(-c3ccc(F)cc3)nc2c1	80		50	80		80	80	<50	80			80
0.08	CN(C)Cc1ccn2c(-c3ccnc(NC4CC4)n3)c(-c3ccc(F)cc3)nc2c1	80	80	<50	80	80	<50	80	80	50	80	80	80
0.064	CN(C)Cc1ccn2c(-c3ccnc(NCC4CC4)n3)c(-c3ccc(F)cc3)nc2c1	80	80	<50	80	80	<50	80	80	80	80	80	80

Source: ChEMBL document CHEMBL1139934, “Synthesis and biological activity of imidazopyridine anticoccidial agents: part I” (Eur J Med Chem, 2007)
